Experimental data taken from paper PMC4168221 (Clinical Drug Investigation, 2014).
“Also recorded” adds a separate entry of the source. Where two headings read alike, the source gives them in different places.

Assays:
[1] = cited from earlier work
[2] = system: urinary glucose excretion; test: 24-h urinary glucose excretion, change from baseline; assay type: in vivo, human (Japanese patients with type 2 diabetes mellitus); settings: both doses
Outline: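 Each crossover period gave one oral single dose of test compound (100 or 200 mg) 10 min before breakfast, with ≥14-day washout and fixed meals. Change was taken from the baseline day.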

blood glucose = settings: phase III; non-Japanese type 2 diabetes patients with moderate renal impairment (eGFR ≥30 and <50 mL/min/1.73 m^2); cited from earlier work
[3] = Urinary pharmacokinetics of unchanged canagliflozin; assay type: in vivo, human (Japanese patients with type 2 diabetes mellitus); settings: for Ae0–72h% (cumulative urinary excretion rate from time zero to 72 h) / CLR: mean (SD)
Outline: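 Per period, urine was collected at 11–0 h pre-dose, then 0–4.5, 4.5–10.5, 10.5–13, 13–24, 24–48 and 48–72 h after a single oral 100 or 200 mg dose. Volumes were recorded, and mixed aliquots were stored at −20 °C. Parent drug was measured by solid-phase extraction then HPLC–MS/MS (validated 1–2,000 ng/mL).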

[4] = assay type: in vivo, human (Japanese patients with type 2 diabetes mellitus); settings: for AUC∞ / C max / CL/F / Vd/F / t ½: mean (SD); for t max: median (range)
Outline: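 Single oral dose (100 or 200 mg) given before breakfast in a two-period crossover. Blood was drawn pre-dose and at 0.5–72 h (13 samples) into K2EDTA, iced, centrifuged, and plasma stored at −20 °C. Parent drug was measured by HPLC–MS/MS (1–2,000 ng/mL). Metabolites were measured by acetonitrile precipitation then HPLC–MS/MS (5–10,000 ng/mL). Group ratios are least square means with 90 % CI.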

[5] = single dose of canagliflozin 100 mg; non-Japanese patients with normal renal function or mild renal impairment; cited from earlier work
[6] = Japanese patients with type 2 diabetes; cited from earlier work
[7] = Safety: adverse events after single doses; assay type: in vivo, human (Japanese patients with type 2 diabetes mellitus)
Outline: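 Adverse events were recorded with intensity and relation to drug, then coded by system organ class and preferred term (MedDRA/J 15.0). Adverse drug reactions were events the investigator judged reasonably related. Also checked: laboratory tests, renal function, vital signs, body weight and 12-lead ECG. Patients were hospitalised and received single 100 and 200 mg oral doses in crossover.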

[8] = canagliflozin 100 mg, moderate renal impairment (n = 12)
[9] = canagliflozin 100 mg, normal renal function or mild renal impairment (n = 12)
[10] = canagliflozin 200 mg, moderate renal impairment (n = 12)
[11] = canagliflozin 200 mg, normal renal function or mild renal impairment (n = 12)
[12] = canagliflozin 100 mg single dose
[13] = canagliflozin 100 mg single dose, moderate renal impairment (n = 12)
[14] = canagliflozin 200 mg single dose
[15] = canagliflozin 200 mg single dose, moderate renal impairment (n = 12)
[16] = Moderate renal impairment, canagliflozin 100 mg (n = 12)
[17] = Moderate renal impairment, canagliflozin 200 mg (n = 12)
[18] = Normal renal function or mild renal impairment, canagliflozin 100 mg (n = 12)
[19] = Normal renal function or mild renal impairment, canagliflozin 200 mg (n = 12)
[20] = single doses of 100 and 200 mg, all patients

## OC[C@H]1O[C@@H](c2ccc(Cl)c(Cc3ccc(O[C@H]4CCOC4)cc3)c2)[C@H](O)[C@@H](O)[C@@H]1O [empagliflozin]
[1]
  CLR in patients with moderate renal impairment: decreased
  systemic exposure in patients with moderate renal impairment: moderately increased

## Cc1ccc([C@@H]2O[C@H](CO)[C@@H](O)[C@H](O)[C@H]2O)cc1Cc1ccc(-c2ccc(F)cc2)s1 [Canagliflozin, canagliflozin]
[2]
  ΔUGE24 h in moderate renal impairment relative to normal renal function or mild renal impairment: approximately 70%
Blood glucose
  blood glucose-lowering effect compared with placebo: significant blood glucose-lowering effect
[3]; % of the dose, both doses
  amount of canagliflozin excreted into urine from 0 to 72 h (urinary excretion ratio of unchanged drug): < 1%
[3]; [8]
  Ae0–72h% (cumulative urinary excretion rate from time zero to 72 h): 0.538 (0.229) %
  CLR: 0.064 (0.021) L/h
[3]; [9]
  Ae0–72h% (cumulative urinary excretion rate from time zero to 72 h): 0.541 (0.168) %
  CLR: 0.085 (0.037) L/h
[3]; [10]
  Ae0–72h% (cumulative urinary excretion rate from time zero to 72 h): 0.480 (0.143) %
  CLR: 0.058 (0.022) L/h
[3]; [11]
  Ae0–72h% (cumulative urinary excretion rate from time zero to 72 h): 0.559 (0.182) %
  CLR: 0.080 (0.029) L/h
[4]; 100 and 200 mg single doses
  time to reach maximum concentration (C max), median: ≤ 1 h
[4]; [12]
  AUC∞ ratio (90 % CI) of least square means, moderate renal impairment relative to normal renal function or mild renal impairment: 1.258 (1.061–1.490)
  C max ratio (90 % CI) of least square means, moderate renal impairment relative to normal renal function or mild renal impairment: 0.982 (0.821–1.173)
[4]; canagliflozin 100 mg single dose, listed as canagliflozin
  AUC∞ ratio (90 % CI) of least square means, moderate renal impairment relative to normal renal function or mild renal impairment: 1.258 [1.061–1.490]
[4]; [13]
  AUC∞: 8,766 (2551) ng·h/mL
  C max: 1,197.13 (310.56) ng/mL
[4]; [8]
  CL/F: 12.15 (2.87) L/h
  Vd/F: 264 (81) L
  t ½: 15.50 (4.35) h
  t max: 1.0 (1.0–3.0) h
[4]; [9]
  CL/F: 15.24 (3.65) L/h
  Vd/F: 269 (66) L
  t ½: 12.58 (3.14) h
  t max: 1.0 (1.0–3.0) h
[4]; [14]
  AUC∞ ratio (90 % CI) of least square means, moderate renal impairment relative to normal renal function or mild renal impairment: 1.216 (1.026–1.441)
  C max ratio (90 % CI) of least square means, moderate renal impairment relative to normal renal function or mild renal impairment: 0.989 (0.827–1.182)
[4]; canagliflozin 200 mg single dose, listed as canagliflozin
  AUC∞ ratio (90 % CI) of least square means, moderate renal impairment relative to normal renal function or mild renal impairment: 1.216 [1.026–1.441]
[4]; [15]
  AUC∞: 17,835 (4434) ng·h/mL
  C max: 2,333.36 (414.90) ng/mL
[4]; [10]
  CL/F: 11.73 (2.36) L/h
  Vd/F: 242 (67) L
  t ½: 15.15 (6.68) h
  t max: 1.0 (1.0–2.0) h
[4]; [11]
  CL/F: 14.43 (3.73) L/h
  Vd/F: 244 (53) L
  t ½: 12.10 (2.66) h
  t max: 1.0 (1.0–6.0) h
[4]; patients with normal or mild renal impairment, both doses
  half-life (t ½): over 12 h
[4]; single dose of 100 mg, Japanese population with mild or no renal impairment
  AUC from time zero to 24 h: 5,645 ng·h/mL
[5]
  mean 24-h urinary excretion ratio: 0.55%
[6]
  body weight: significantly reduced
[7]; [16]
  Adverse events Total: Incidence: 25.0%
  Adverse events Total: No. of events: 3
  Adverse events Total: No. of subjects: 3
  Back pain: Incidence: 0.0%
  Back pain: No. of events: 0
  Back pain: No. of subjects: 0
  Blood CPK increased: Incidence: 0.0%
  Blood CPK increased: No. of events: 0
  Blood CPK increased: No. of subjects: 0
  Blood creatinine increased: Incidence: 0.0%
  Blood creatinine increased: No. of events: 0
  Blood creatinine increased: No. of subjects: 0
  Blood glucose increased: Incidence: 0.0%
  Blood glucose increased: No. of events: 0
  Blood glucose increased: No. of subjects: 0
  Constipation: Incidence: 0.0%
  Constipation: No. of events: 0
  Constipation: No. of subjects: 0
  Diarrhea: Incidence: 0.0%
  Diarrhea: No. of events: 0
  Diarrhea: No. of subjects: 0
  Nasopharyngitis: Incidence: 8.3%
  Nasopharyngitis: No. of events: 1
  Nasopharyngitis: No. of subjects: 1
  Pollakiuria: Incidence: 8.3%
  Pollakiuria: No. of events: 1
  Pollakiuria: No. of subjects: 1
  Protein urine present: Incidence: 8.3%
  Protein urine present: No. of events: 1
  Protein urine present: No. of subjects: 1
[7]; [17]
  Adverse events Total: Incidence: 8.3%
  Adverse events Total: No. of events: 1
  Adverse events Total: No. of subjects: 1
  Back pain: Incidence: 0.0%
  Back pain: No. of events: 0
  Back pain: No. of subjects: 0
  Blood CPK increased: Incidence: 0.0%
  Blood CPK increased: No. of events: 0
  Blood CPK increased: No. of subjects: 0
  Blood creatinine increased: Incidence: 0.0%
  Blood creatinine increased: No. of events: 0
  Blood creatinine increased: No. of subjects: 0
  Blood glucose increased: Incidence: 0.0%
  Blood glucose increased: No. of events: 0
  Blood glucose increased: No. of subjects: 0
  Constipation: Incidence: 0.0%
  Constipation: No. of events: 0
  Constipation: No. of subjects: 0
  Diarrhea: Incidence: 0.0%
  Diarrhea: No. of events: 0
  Diarrhea: No. of subjects: 0
  Nasopharyngitis: Incidence: 8.3%
  Nasopharyngitis: No. of events: 1
  Nasopharyngitis: No. of subjects: 1
  Pollakiuria: Incidence: 0.0%
  Pollakiuria: No. of events: 0
  Pollakiuria: No. of subjects: 0
  Protein urine present: Incidence: 0.0%
  Protein urine present: No. of events: 0
  Protein urine present: No. of subjects: 0
[7]; [18]
  Adverse events Total: Incidence: 16.7%
  Adverse events Total: No. of events: 3
  Adverse events Total: No. of subjects: 2
  Back pain: Incidence: 8.3%
  Back pain: No. of events: 1
  Back pain: No. of subjects: 1
  Blood CPK increased: Incidence: 0.0%
  Blood CPK increased: No. of events: 0
  Blood CPK increased: No. of subjects: 0
  Blood creatinine increased: Incidence: 0.0%
  Blood creatinine increased: No. of events: 0
  Blood creatinine increased: No. of subjects: 0
  Blood glucose increased: Incidence: 0.0%
  Blood glucose increased: No. of events: 0
  Blood glucose increased: No. of subjects: 0
  Constipation: Incidence: 8.3%
  Constipation: No. of events: 1
  Constipation: No. of subjects: 1
  Diarrhea: Incidence: 8.3%
  Diarrhea: No. of events: 1
  Diarrhea: No. of subjects: 1
  Nasopharyngitis: Incidence: 0.0%
  Nasopharyngitis: No. of events: 0
  Nasopharyngitis: No. of subjects: 0
  Pollakiuria: Incidence: 0.0%
  Pollakiuria: No. of events: 0
  Pollakiuria: No. of subjects: 0
  Protein urine present: Incidence: 0.0%
  Protein urine present: No. of events: 0
  Protein urine present: No. of subjects: 0
[7]; [19]
  Adverse events Total: Incidence: 25.0%
  Adverse events Total: No. of events: 4
  Adverse events Total: No. of subjects: 3
  Back pain: Incidence: 0.0%
  Back pain: No. of events: 0
  Back pain: No. of subjects: 0
  Blood CPK increased: Incidence: 8.3%
  Blood CPK increased: No. of events: 1
  Blood CPK increased: No. of subjects: 1
  Blood creatinine increased: Incidence: 8.3%
  Blood creatinine increased: No. of events: 1
  Blood creatinine increased: No. of subjects: 1
  Blood glucose increased: Incidence: 8.3%
  Blood glucose increased: No. of events: 1
  Blood glucose increased: No. of subjects: 1
  Constipation: Incidence: 0.0%
  Constipation: No. of events: 0
  Constipation: No. of subjects: 0
  Diarrhea: Incidence: 0.0%
  Diarrhea: No. of events: 0
  Diarrhea: No. of subjects: 0
  Nasopharyngitis: Incidence: 8.3%
  Nasopharyngitis: No. of events: 1
  Nasopharyngitis: No. of subjects: 1
  Pollakiuria: Incidence: 0.0%
  Pollakiuria: No. of events: 0
  Pollakiuria: No. of subjects: 0
  Protein urine present: Incidence: 0.0%
  Protein urine present: No. of events: 0
  Protein urine present: No. of subjects: 0
[7]; [20]
  adverse events considered related to the study drug: Only one case of pollakiuria and one of diarrhea were considered to be related to the study drug
  hypoglycemia: no patient developed hypoglycemia; also recorded: None of the patients developed hypoglycemia; also recorded: no cases of hypoglycemia
